Results published in ChEMBL document CHEMBL3232712, “Antineoplastic agents. 595. Structural modifications of betulin and the X-ray crystal structure of an unusual betulin amine dimer” (2014).
In brackets after ≈: the same amount, converted by molar mass.

Key:
Type in all cases: functional
[1] = test system: SF-268; assay: Cytotoxicity against human SF268 cells after 48 hrs by SRB assay; conditions: SF-268, 48 h
Summary of the method: (§1)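 Human tumour lines in RPMI1640 with 5% fetal bovine serum, trypsinized and counted by hemacytometer, seeded in 96-well plates and allowed 24 h before serial compound dilutions were added. After 48 h exposure, cells were fixed with trichloroacetic acid and stained with sulforhodamine B, and optical density was read. GI50 was taken as the concentration halving net protein increase.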

[2] = Cytotoxicity against human BxPC3 cells after 48 hrs by SRB assay; conditions: BXPC-3, 48 h; summary of the method: as §1
[3] = Cytotoxicity against human KM20L2 cells after 48 hrs by SRB assay; conditions: KM-20L2, 48 h; summary of the method: as §1
[4] = test system: P388; assay: Cytotoxicity against mouse P388 cells after 48 hrs; conditions: P388, 48 h, read-out: ED50 (the source's name)
Summary of the method: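 Murine P388 leukemia cells, counted by Coulter counter, were grown 24 h in Fisher medium with 10% horse serum, then exposed 48 h to serial compound dilutions. Cell numbers were determined with a Coulter particle counter, and ED50 was calculated for growth inhibition.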

[5] = test system: DU-145; assay: Cytotoxicity against human DU145 cells after 48 hrs by SRB assay; conditions: DU-145, 48 h; summary of the method: as §1
[6] = test system: MCF7; assay: Cytotoxicity against human MCF7 cells after 48 hrs by SRB assay; conditions: MCF7, 48 h; summary of the method: as §1
[7] = test system: NCI-H460; assay: Cytotoxicity against human NCI-H460 cells after 48 hrs by SRB assay; conditions: NCI-H460, 48 h; summary of the method: as §1

Row | Structure (SMILES) | GI50 [1] [µg/mL] | GI50 [2] [µg/mL] | GI50 [3] [µg/mL] | EC50 [4] [µg/mL] | GI50 [5] [µg/mL] | GI50 [6] [µg/mL] | GI50 [7] [µg/mL]
1 | C=C(C)[C@@H]1CC[C@]2(COC(C)=O)CC[C@]3(C)[C@H](CC[C@@H]4[C@@]5(C)CCC(=O)C(C)(C)[C@@H]5CC[C@]43C)[C@@H]12 | 10.6 (≈ 22 µM) | > 10 | 12.7 (≈ 26.3 µM) | 0.12 (≈ 0.249 µM) | > 10 | 8 (≈ 16.6 µM) | 5.2 (≈ 10.8 µM)
2 | C=C(C)[C@@H]1CC[C@]2(COC(C)=O)CC[C@]3(C)[C@H](CC[C@@H]4[C@@]5(C)CC[C@H](O)C(C)(C)[C@@H]5CC[C@]43C)[C@@H]12 | 4 (≈ 8.25 µM) | 4.1 (≈ 8.46 µM) | 5 (≈ 10.3 µM) | 0.805 (≈ 1.66 µM) | 7.6 (≈ 15.7 µM) | 3 (≈ 6.19 µM) | 2.5 (≈ 5.16 µM)
3 | CC1(C)CC[C@]23CC[C@]4(C)[C@H](CC[C@@H]5[C@@]6(C)CC(Br)C(=O)C(C)(C)[C@@H]6CC[C@]54C)[C@H]2[C@H]1OC3 (some centres not stated) | 3.4 (≈ 6.54 µM) | 3.1 (≈ 5.97 µM) | 2.7 (≈ 5.2 µM) |  | 6.7 (≈ 12.9 µM) | 5 (≈ 9.62 µM) | 2.9 (≈ 5.58 µM)
4 | CC1(C)CC[C@]23CC[C@]4(C)[C@H](CC[C@@H]5[C@@]6(C)C=C(O)C(=O)C(C)(C)[C@@H]6CC[C@]54C)[C@H]2[C@H]1OC3 | > 10 | > 10 | 8 (≈ 17.6 µM) |  | 9.3 (≈ 20.5 µM) | 7.1 (≈ 15.6 µM) | 8.8 (≈ 19.4 µM)
5 | C=C(C)[C@@H]1CC[C@]2(COC(C)=O)CC[C@]3(C)[C@H](CC[C@@H]4[C@@]5(C)C[C@@H](Br)C(=O)C(C)(C)[C@@H]5CC[C@]43C)[C@@H]12 | 10.1 (≈ 18 µM) | 3.1 (≈ 5.52 µM) | 9.6 (≈ 17.1 µM) | 0.725 (≈ 1.29 µM) | 9 (≈ 16 µM) | 4.1 (≈ 7.3 µM) | 12.8 (≈ 22.8 µM)
6 | C=C(C)[C@@H]1CC[C@]2(COC(C)=O)CC[C@]3(C)[C@H](CC[C@@H]4[C@@]5(C)C[C@H](Br)C(=O)C(C)(C)[C@@H]5CC[C@]43C)[C@@H]12 | 3.4 (≈ 6.05 µM) | 3.4 (≈ 6.05 µM) | 4.4 (≈ 7.83 µM) | > 10 | 6.1 (≈ 10.9 µM) | 3.2 (≈ 5.7 µM) | 2.8 (≈ 4.99 µM)
7 | C=C(C)[C@@H]1CC[C@]2(COC(C)=O)CC[C@]3(C)[C@H](CC[C@@H]4[C@@]5(C)CC(Br)(Br)C(=O)C(C)(C)[C@@H]5CC[C@]43C)[C@@H]12 | 4.4 (≈ 6.87 µM) | 1 (≈ 1.56 µM) | 4.2 (≈ 6.56 µM) | 0.391 (≈ 0.61 µM) | 3.8 (≈ 5.93 µM) | 2.5 (≈ 3.9 µM) | 4.4 (≈ 6.87 µM)
8 | C=C(C)[C@@H]1CC[C@]2(COC(C)=O)CC[C@]3(C)[C@H](CC[C@@H]4[C@@]5(C)CC(N=[N+]=[N-])C(=O)C(C)(C)[C@@H]5CC[C@]43C)[C@@H]12 (some centres not stated) | > 10 | 6.6 (≈ 12.6 µM) | 4.2 (≈ 8.02 µM) | > 10 | 5.7 (≈ 10.9 µM) | 5 (≈ 9.55 µM) | 4.4 (≈ 8.4 µM)
9 | C=C(C)[C@@H]1CC[C@]2(COC(C)=O)CC[C@]3(C)[C@H](CC[C@@H]4[C@@]5(C)C=C(N)C(=O)C(C)(C)[C@@H]5CC[C@]43C)[C@@H]12 | > 10 | 7.9 (≈ 15.9 µM) | > 10 | > 10 | > 10 | > 10 | > 10
10 | C=C(C)[C@@H]1CC[C@]2(COC(C)=O)CC[C@]3(C)[C@H](CC[C@@H]4[C@@]5(C)C=C(NC6=C[C@]7(C)[C@H]8CC[C@@H]9[C@H]%10[C@H](C(=C)C)CC[C@]%10(COC(C)=O)CC[C@@]9(C)[C@]8(C)CC[C@H]7C(C)(C)C6=O)C(=O)C(C)(C)[C@@H]5CC[C@]43C)[C@@H]12 | > 10 | > 10 | > 10 | > 10 | > 10 | > 10 | > 10
11 | C=C(C)[C@@H]1CC[C@]2(COC(C)=O)CC[C@]3(C)[C@H](CC[C@@H]4[C@@]5(C)CC(=O)C(O)C(C)(C)[C@@H]5CC[C@]43C)[C@@H]12 (some centres not stated) | 6.1 (≈ 12.2 µM) | 9.1 (≈ 18.2 µM) | 5.9 (≈ 11.8 µM) | > 10 | > 10 | 5.8 (≈ 11.6 µM) | 8 (≈ 16 µM)
12 | C=C(C)[C@@H]1CC[C@]2(COC(C)=O)CC[C@]3(C)[C@H](CC[C@@H]4[C@@]5(C)CC6=NC(C)(C)N=C6C(C)(C)[C@@H]5CC[C@]43C)[C@@H]12 | > 10 | 14.5 (≈ 27.1 µM) | > 10 |  | > 10 | 11.2 (≈ 20.9 µM) | > 10
13 | C=C(C)[C@@H]1CC[C@]2(CO)CC[C@]3(C)[C@H](CC[C@@H]4[C@@]5(C)CC6=NC(C)(C)N=C6C(C)(C)[C@@H]5CC[C@]43C)[C@@H]12 | 6.9 (≈ 14 µM) | 1.9 (≈ 3.86 µM) | 4.9 (≈ 9.94 µM) |  | 5.8 (≈ 11.8 µM) | 2 (≈ 4.06 µM) | 2.8 (≈ 5.68 µM)
14 | CC1(C)CC[C@]23CC[C@]4(C)[C@H](CC[C@@H]5[C@@]6(C)CCC(=O)C(C)(C)[C@@H]6CC[C@]54C)[C@H]2[C@H]1OC3 | > 10 | > 10 | > 10 |  | > 10 | > 10 | > 10
15 | CC1(C)CC[C@]23CC[C@]4(C)[C@H](CC[C@@H]5[C@@]6(C)CC(N=[N+]=[N-])C(=O)C(C)(C)[C@@H]6CC[C@]54C)[C@H]2[C@H]1OC3 (some centres not stated) | 8.7 (≈ 18.1 µM) | 3.1 (≈ 6.44 µM) | 7.9 (≈ 16.4 µM) |  | 4.5 (≈ 9.34 µM) | 4.7 (≈ 9.76 µM) | 3.8 (≈ 7.89 µM)
16 | CC1(C)CC[C@]23CC[C@]4(C)[C@H](CC[C@@H]5[C@@]6(C)C=C(N)C(=O)C(C)(C)[C@@H]6CC[C@]54C)[C@H]2[C@H]1OC3 | > 10 | 10.8 (≈ 23.8 µM) | > 10 |  | > 10 | 11.2 (≈ 24.7 µM) | > 10
17 | CC1(C)CC[C@]23CC[C@]4(C)[C@H](CC[C@@H]5[C@@]6(C)C=C(NC7=C[C@]8(C)[C@H]9CC[C@@H]%10[C@H]%11[C@H]%12OC[C@@]%11(CCC%12(C)C)CC[C@@]%10(C)[C@]9(C)CC[C@H]8C(C)(C)C7=O)C(=O)C(C)(C)[C@@H]6CC[C@]54C)[C@H]2[C@H]1OC3 | > 10 | > 10 | > 10 |  | > 10 | > 10 | > 10
18 | C=C(C)[C@@H]1CC[C@]2(C(=O)OC)CC[C@]3(C)[C@H](CC[C@@H]4[C@@]5(C)CC(=O)CC(C)(C)[C@@H]5CC[C@]43C)[C@@H]12 | > 10 | 8.2 (≈ 17.5 µM) | > 10 | > 10 | > 10 | 11.6 (≈ 24.7 µM) | 13.1 (≈ 27.9 µM)
19 | C=C(C)[C@@H]1CC[C@]2(C(=O)OC)CC[C@]3(C)[C@H](CC[C@@H]4[C@@]5(C)C=C(N6CCOCC6)C(=O)C(C)(C)[C@@H]5CC[C@]43C)[C@@H]12 | > 10 | 3.9 (≈ 7.07 µM) | > 10 |  | > 10 | 6.1 (≈ 11.1 µM) | 4.4 (≈ 7.97 µM)
20 | C=C(C)[C@@H]1CC[C@]2(COC(C)=O)CC[C@]3(C)[C@H](CC[C@@H]4[C@@]5(C)CC[C@H](OC(C)=O)C(C)(C)[C@@H]5CC[C@]43C)[C@@H]12 [BETULIN DIACETATE] | > 10 | > 10 | > 10 | 0.806 | > 10 | > 10 | > 10
21 | C=C(C)[C@@H]1CC[C@]2(CO)CC[C@]3(C)[C@H](CC[C@@H]4[C@@]5(C)CC[C@H](O)C(C)(C)[C@@H]5CC[C@]43C)[C@@H]12 [BETULIN] | > 10 | 9.3 (≈ 21 µM) | > 10 |  | > 10 | > 10 | 7.4 (≈ 16.7 µM)
